Experimental data as given in ChEMBL document CHEMBL1130207, “Structure-activity relationships for acridine-substituted analogues of the mixed topoisomerase I/II inhibitor N-[2-(dimethylamino)ethyl]acridine-4-carboxamide” (J Med Chem, 1997).

What was measured:
Jurkat [1] = test: Inhibitory concentration required to reduce human Jurkat leukemia (JLC sensitive, wild type) cell number to 50% of control cultures; assay type: functional, cell-based
LLTC cell line = test: Inhibitory concentration required to reduce Lewis lung carcinoma cell number to 50% of control cultures; assay type: functional, cell-based; details: Mus musculus
How it was run: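 Lewis lung carcinoma cells seeded at 10³ per well and exposed to drug for 4 days. Growth read by sulforhodamine assay; IC50 is the drug concentration (nM) that cuts cell number to 50% of control cultures. Value is the mean of at least two independent determinations done in duplicate; coefficient of variation 7.9–8.5%.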

P388 = test: Inhibitory concentration required to reduce murine p388 leukemia cell number to 50% of control cultures; assay type: functional, cell-based; details: Mus musculus
Jurkat [2] = test: Ratio of IC50 of mutant Jurkat leukemia (JLD) to the IC50 of Jurkat leukemia (JLC sensitive, wild type); assay type: functional, Homo sapiens
How it was run: (§1)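 Jurkat lines were each plated at 3.75 × 10³ per well and grown 4 days with drug: parental JL_C, amsacrine-resistant JL_A and doxorubicin-resistant JL_D. Growth was read by sulforhodamine assay. IC50 is the concentration giving 50% of control cell number. Ratio is IC50 in JL_A or JL_D divided by IC50 in JL_C.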

Jurkat [3] = test: Ratio of IC50 of Jurkat leukemia amsacrine (JLA) to the IC50 of Jurkat leukemia (JLC sensitive, wild type); assay type: functional, Homo sapiens; how it was run: as §1

| Structure (SMILES) | IC50 (Jurkat [1]) | IC50 (LLTC cell line) | IC50 (P388) | Ratio (Jurkat [2]) | Ratio (Jurkat [3]) |
| --- | --- | --- | --- | --- | --- |
| CCc1ccc2nc3c(C(=O)NCCN(C)C)cccc3cc2c1 | 1840 nM | 346 nM | 240 nM | 1.85 | 1.55 |
| CCc1cccc2cc3cccc(C(=O)NCCN(C)C)c3nc12 | 137 nM | 20 nM | 18 nM | 4.4 | 4.1 |
| COc1ccc2cc3cccc(C(=O)NCCN(C)C)c3nc2c1 | 580 nM | 281 nM | 160 nM | 1.1 | 1.1 |
| Cc1ccc2nc3c(C(=O)NCCN(C)C)cccc3cc2c1 | 1350 nM | 735 nM | 330 nM | 1.1 | 1 |
| CN(C)CCNC(=O)c1cccc2cc3ccccc3nc12 | 580 nM | 189 nM | 98 nM | 2.3 | 1.9 |
| COc1cc(NS(C)(=O)=O)ccc1Nc1c2ccccc2nc2ccccc12 [AMSACRINE] | 37 nM | 12 nM | 20 nM | 73.7 | 84.9 |
| CN(C)CCNC(=O)c1cccc2cc3ccc(C(F)(F)F)cc3nc12 | 1350 nM | 1750 nM | 1130 nM | 1 | 0.9 |
| CN(C)CCNC(=O)c1cccc2cc3ccc(F)cc3nc12 | 455 nM | 122 nM | 49 nM | 1.9 | 1.5 |
| COc1cccc2c1C(=O)c1c(O)c3c(c(O)c1C2=O)C[C@@](O)(C(=O)CO)C[C@@H]3O[C@H]1C[C@H](N)[C@H](O)[C@H](C)O1 [DOXORUBICIN] | 9.6 nM | 22 nM | 15 nM | 12.7 | 4.39 |
| CN(C)CCNC(=O)c1cccc2cc3cccc(N(C)C)c3nc12 | 5710 nM | 4130 nM | 1200 nM | 0.9 | 0.85 |
| CN(C)CCNC(=O)c1cccc2cc3cc(F)ccc3nc12 | 424 nM | 158 nM | 55 nM | 2.1 | 1.8 |
| CN(C)CCNC(=O)c1cccc2cc3cc(Cl)ccc3nc12 | 753 nM | 469 nM | 250 nM | 1 | 0.8 |
| Cc1c2ccccc2nc2c(C(=O)NCCN(C)C)cccc12 | 436 nM | 161 nM | 150 nM | 1 | 0.85 |
| CN(C)CCNC(=O)c1cccc2cc3ccc(Br)cc3nc12 | 446 nM | 230 nM | 160 nM | 1.1 | 0.9 |
| CN(C)CCNC(=O)c1cccc2cc3cc(C(C)(C)C)ccc3nc12 | 4390 nM | 4590 nM | 6300 nM | 1.2 | 1.1 |
| CN(C)CCNC(=O)c1cccc2cc3cc(N(C)C)ccc3nc12 | 2480 nM | 1680 nM | 1100 nM | 1.8 | 1.8 |
| CC(C)c1ccc2nc3c(C(=O)NCCN(C)C)cccc3cc2c1 | 7000 nM | 5820 nM | 3700 nM | 1.2 | 0.9 |
| CN(C)CCNC(=O)c1cccc2cc3cccnc3nc12 | 1420 nM | 452 nM | 340 nM | 1.2 | 1.1 |
| CC(C)c1cccc2cc3cccc(C(=O)NCCN(C)C)c3nc12 | 2500 nM | 832 nM | 650 nM | 1 | 1 |
| CN(C)CCNC(=O)c1cccc2cc3cccc(C(F)(F)F)c3nc12 | 75 nM | 17 nM | 18 nM | 5 | 4.4 |

| Structure (SMILES) | IC50 (Jurkat [1]) | IC50 (LLTC cell line) | IC50 (P388) | Ratio (Jurkat [2]) | Ratio (Jurkat [3]) |
| --- | --- | --- | --- | --- | --- |
| CN(C)CCNC(=O)c1cccc2cc3ccc(N(C)C)cc3nc12 | 212 nM | 272 nM | 260 nM | 0.85 | 0.6 |
| CN(C)CCNC(=O)c1ccc2nc3c(C(=O)NCCN(C)C)cccc3cc2c1 | 1120 nM | 2830 nM | 890 nM | 1 | 0.6 |
| CN(C)CCNC(=O)c1cccc2c(-c3ccccc3)c3ccccc3nc12 | 2700 nM | 1200 nM | 4100 nM | 1.1 | 0.8 |
| CN(C)CCNC(=O)c1cccc2cc3cc(O)ccc3nc12 | 508 nM | 469 nM | 170 nM | 3 | 2.5 |
| CN(C)CCNC(=O)c1cccc2cc3cccc(Br)c3nc12 | 26 nM | 6.2 nM | 3.8 nM | 4.9 | 3.8 |
| CN(C)CCNC(=O)c1cccc2cc3cccc(Cl)c3nc12 | – | 36 nM | 6.5 nM | – | 4.2 |
| CN(C)CCNC(=O)c1cccc2c(N)c3ccccc3nc12 | 27 nM | 5.3 nM | 8 nM | 6.1 | 4.6 |
| Cc1cccc2nc3c(C(=O)NCCN(C)C)cccc3cc12 | 1060 nM | 372 nM | 250 nM | 1.05 | 0.95 |
| CN(C)CCNC(=O)c1cccc2cc3cc(Br)ccc3nc12 | 756 nM | 447 nM | 87 nM | 1 | 0.8 |
| Cc1cccc2cc3cccc(C(=O)NCCN(C)C)c3nc12 | 46 nM | 5.6 nM | 6.4 nM | 4.8 | 4.6 |
| CN(C)CCNC(=O)c1cccc2cc3c(Cl)cccc3nc12 | 919 nM | 258 nM | 120 nM | 1.3 | 1.25 |
| CN(C)CCNC(=O)c1cccc2cc3cc(-c4ccccc4)ccc3nc12 | 240 nM | 168 nM | 94 nM | 6.5 | 3 |
| CN(C)CCNC(=O)c1cccc2cc3cccc(F)c3nc12 | 103 nM | 21 nM | 14 nM | 5.6 | 4.5 |
| Cc1ccc2cc3cccc(C(=O)NCCN(C)C)c3nc2c1 | 625 nM | 176 nM | 96 nM | 1.5 | 1.3 |
| CN(C)CCNC(=O)c1cccc2cc3cccc(-c4ccccc4)c3nc12 | 1660 nM | 706 nM | 250 nM | 1.4 | 1.55 |
| CN(C)CCNC(=O)c1cccc2cc3cc(C(F)(F)F)ccc3nc12 | 6390 nM | 5950 nM | 8600 nM | 1 | 0.8 |
| COc1ccc2nc3c(C(=O)NCCN(C)C)cccc3cc2c1 | 1590 nM | 810 nM | 580 nM | 1.1 | 1 |
| CN(C)CCNC(=O)c1cccc2cc3ccc(Cl)cc3nc12 | 397 nM | 156 nM | 125 nM | 1.3 | 1.1 |
| COc1cccc2cc3cccc(C(=O)NCCN(C)C)c3nc12 | 111 nM | 36 nM | 26 nM | 5.6 | 4.9 |
